This is a sample that favours compounds with a hit; in the whole collection about 1.5% have one here.
CSN inh: inhibitors of CSN-mediated cullin deneddylation, primary screen, biochemical, fluorescence polarization, uHTS | inhibition, % at 12.5 µM | 0.38% of 360,000 active | Purified CSN, SCF-Nedd8-OG deneddylation | AID 651999, 2013 | COP9 signalosome complex subunit 5 (Homo sapiens), Q92905;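 active = pattern-corrected inhibition above about 35%, with an unprinted fluorescence ratio check between 0.5 and 1.5, limit read from the data, passing the limit was not always enough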;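 also: 0% = enzyme with substrate and 100% = substrate without enzyme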
Target sequence (Q92905 whole entry, looked up, one chain of several): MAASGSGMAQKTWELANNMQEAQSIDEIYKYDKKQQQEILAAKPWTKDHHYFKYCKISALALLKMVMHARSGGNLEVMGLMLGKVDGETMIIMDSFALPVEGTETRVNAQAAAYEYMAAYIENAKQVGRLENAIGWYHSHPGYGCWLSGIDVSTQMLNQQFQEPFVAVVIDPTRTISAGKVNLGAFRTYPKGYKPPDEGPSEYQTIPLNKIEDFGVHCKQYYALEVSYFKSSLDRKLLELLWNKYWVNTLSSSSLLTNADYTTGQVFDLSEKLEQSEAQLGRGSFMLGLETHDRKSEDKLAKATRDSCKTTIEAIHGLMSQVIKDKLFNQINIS
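Material: human Csn5 produced in HEK293T cells; Input: enzyme 0.24 nM; Reagent: SCFSkp2-Nedd8OG substrate at 10 nM final; Dosing: 12.5 µM compound; Incubation: 90 min reaction at room temperature; Detection: fluorescence polarization of the substrate; Evaluation: % inhibition of substrate cleavage by Csn5; Control set: substrate-only high control, full reaction low control.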
HNF4A DNA FP: change in binding of human HNF4A to DNA, primary screen, biochemical, fluorescence polarization, FITC-DNA | activity change, % at 10 µM | 0.3% of 360,000 active | AID 1224865, 2016 | Hepatocyte nuclear factor 4-alpha (Homo sapiens), P41235 | 1 h; in the data active = activity change above about 30%, passing the limit was not always enough
TPT1 inhibitor: Candida albicans TPT1 enzyme inhibitors, primary screen, biochemical, fluorescence polarization; tRNA 2'-phosphotransferase TPT1 (Candida albicans SC5314); 0.81% of 300,000 active; recombinant caTPT1, FP RNA substrate dephosphorylation; inhibition, % at 5 µM;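 active = inhibition above the mean of all tested compounds plus 3 SD, set per screening campaign, cut at about 24% in these data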;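 also: plate controls were DMSO alone for no effect and ferristatin control at 100 nM for full effect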
Rpn11 inh: Rpn11 (PSMD14) deubiquitinase inhibitors, primary screen, biochemical, fluorescence polarization, uHTS; inhibition, % at 20 µM; 0.59% of 360,000 active; 26S proteasome non-ATPase regulatory subunit 14 (Homo sapiens), O00487; human 26S proteasome, Ub4-pepOG fluorescence polarization; 20S core pre-blocked with epoxomicin;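 active = inhibition at 20 µM, scaled to each plate's controls, above about 33%, limit read from the data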
Target sequence (O00487 whole entry, looked up): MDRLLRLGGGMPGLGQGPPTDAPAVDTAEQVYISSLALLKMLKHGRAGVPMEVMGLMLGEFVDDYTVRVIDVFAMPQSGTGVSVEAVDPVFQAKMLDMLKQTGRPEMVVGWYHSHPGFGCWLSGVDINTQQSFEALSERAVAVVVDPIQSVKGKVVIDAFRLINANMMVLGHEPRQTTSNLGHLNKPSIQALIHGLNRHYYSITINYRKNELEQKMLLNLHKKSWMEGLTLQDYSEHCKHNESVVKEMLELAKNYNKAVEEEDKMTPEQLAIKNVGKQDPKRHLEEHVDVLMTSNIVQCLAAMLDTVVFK
An asterisk follows results filed as active; . = no result given.

SMILES	CSN inh	HNF4A DNA FP	TPT1 inhibitor	Rpn11 inh
COc1cc2oc(=O)cc(-c3ccc(-c4ccc(CO)cc4)cc3)c2c(OC)c1OC	5.1	1.4	.	1.9
CN(C)c1ccc(/C=C/c2ccc3c4ccccc4ccc3[n+]2-c2ccccc2)cc1	57.1*	28.1	.	-5.9
O=C(c1ccc(F)cc1)C1CCN(C(=S)Nc2ccc(F)cc2)CC1	-1.6	-0.5	2.0	3.0
CCCCn1c(NC(=O)c2ccc(F)cc2)c(C#N)c2nc3ccccc3nc21	.	.	80.5*	.
O=C(Nc1ccc(F)cc1)N(Cc1ccco1)Cc1cc2cc3c(cc2[nH]c1=O)OCO3	-2.3	41.9*	0.0	-11.1
CCn1c(SCC(=O)c2ccccc2)nnc1-c1cccnc1	2.6	35.8*	1.7	3.0
CCc1nc2c(OCc3ccccc3C(=O)OC)cccn2c1N(C)C(=O)Nc1ccccc1OC	3.5	2.7	.	0.5
CSc1ccc(/C=C(\C#N)C(=O)Nc2cccc(C)c2)cc1	2.2	-0.9	7.7	7.7
O=C(N/C(=C/c1ccc(Br)cc1)C(=O)N1CCCCC1)c1ccccc1F	4.5	-0.2	3.3	-0.5
Cc1ccc(C)c(NC(=S)Nc2cccc3cnccc23)c1	35.5*	0.6	0.2	-10.1
CC(C)(C)c1ccc(C(=O)NNc2cc(N3CCOCC3)nc(N3CCOCC3)n2)cc1	-1.4	0.8	-1.2	2.0
O=C(C1CCN(S(=O)(=O)c2c(Cl)cccc2Cl)CC1)N1CCCCCCC1	0.3	-1.1	3.1	-3.9
CC(C(=O)Nc1ccccc1Oc1ccccc1)c1ccccc1 (centres undefined)	-6.8	-0.2	0.7	-4.0
c1cc2c3c(cccc3c1)NC1(CCCCC1)N2	2.5	44.2*	-1.9	2.3
COc1ccc(CN2C[C@]3(CO)O[C@@H](CO)C[C@@H]3S2(=O)=O)cc1	-3.9	-2.8	.	0.3
Cc1nc(SCc2nc3c(O)cccc3[nH]2)c2oc3ccccc3c2n1	-5.0	8.9	.	-14.7
CC(C)CN(C(=O)CN1CCc2ccccc21)c1c(N)n(CC(C)C)c(=O)[nH]c1=O	16.1	32.2*	4.2	.
C=C(C)COc1ccc(-c2nc(N)ncc2-c2ccc(Cl)cc2)c(O)c1	1.3	1.4	-3.4	-10.7
CC(C)=CCN1CCN(Cc2coc3ccc(C)cc3c2=O)CC1CCO (centres undefined)	-1.0	50.9*	-0.1	4.7
COC(=O)C[C@H]1CC[C@@H](NS(=O)(=O)c2ccc(C)cc2)[C@@H](CO)O1	-3.6	-3.9	.	.
N#Cc1cc2cc3c(cc2nc1Cl)OCCO3	61.2*	18.0	.	35.5
O=C(O)c1cccc(-n2cccc2/C=C2/NC(=O)N(c3ccc(Cl)cc3)C2=O)c1	19.1	-73.7	.	.
NC(=S)c1cc2ccc(O)cc2oc1=O	46.5*	33.6	.	13.4
O=[N+]([O-])c1ccc(-c2cn(-c3ccc(Cl)cc3)cn2)cc1	5.2	40.1*	.	31.2
CC(=O)c1sc(N/N=C/c2cccc(O)c2)nc1C	10.5	7.9	13.5	9.1
SMILES	CSN inh	HNF4A DNA FP	TPT1 inhibitor	Rpn11 inh
COc1ccc(-c2cc(-c3ccc(Cl)cc3)c(C#N)c(SCC(=O)O)n2)cc1	41.5*	-5.7	-2.1	15.7
NC(=O)c1c(NC(=O)CSc2nnc(-c3ccco3)n2-c2ccccc2)sc2c1CCC2	36.3*	-13.2	13.2	3.8
CON(C)C(=O)CC1(CN(Cc2ccccc2)C(=O)OC(C)(C)C)CCCCC1	-1.9	1.7	.	2.1
CC(C)c1cccc(-c2ccc3c(c2)S(=O)(=O)c2cccc(C(=O)NCc4ccco4)c2C3=O)c1	49.0*	-19.5	.	6.8
CCS(=O)(=O)c1ccc(N=Nc2ccc(O)c3ncccc23)c(OC)c1	-4.0	4.4	.	49.8*
Cc1noc(C)c1COc1ccc(C(=O)OCC(=O)N2CC3(C)CC2CC(C)(C)C3)cc1 (centres undefined)	36.9*	0.7	-4.9	-14.1
COC(=O)c1ccccc1NC(=O)CSc1nnc(C(CO)NC(=O)c2ccccc2Cl)n1C (centres undefined)	-5.5	37.3*	3.5	-3.7
Cc1ccc(S(=O)(=O)N2CCCC2)cc1C(=O)NCc1ccccc1CN1CCCC1	3.4	2.8	.	-3.1
COc1ccc(C(=O)/C=C/Nc2ccc([N+](=O)[O-])cc2C)cc1OC	46.2*	36.6*	11.6	37.9
O=C(CCCc1ccccc1)Nc1ccc2c(c1)OCCO2	-11.9	-0.1	-1.8	2.2
CCOC(=O)[C@]12CCCC=C1N(Cc1ccccc1)C(=O)[C@H](CC(=O)N1CCCCCC1)C2	5.2	-1.2	.	.
CCN(CC(=O)Nc1ccccc1C(F)(F)F)C(=O)CCc1nc2sc3c(c2c(=O)[nH]1)CCCC3	13.2	0.6	8.2	19.9
COc1cc(/C=N/NC(=O)c2ccccc2O)ccc1OCC(=O)Nc1ccccc1	48.6*	-3.0	3.7	39.8
COc1ccccc1N=Nc1ccc(O)c2ncccc12	-5.8	-0.5	-11.3	34.4
COc1ccc(-c2csc(COC(=O)C(C)(C)C)n2)cc1	104.9*	21.6	-1.0	21.1
Cc1nc(NC(=O)c2ccccc2)sc1-c1csc(NCc2ccco2)n1	19.0	9.8	8.7	45.1*
COc1ccc(C(=O)Nc2nc(-c3ccc([N+](=O)[O-])cc3)c(-c3ccc(OC)cc3)s2)cc1	5.8	20.7	2.1	60.8*
O=S(=O)(NC1CC1)c1ccc(S(=O)(=O)N2CCc3ccccc32)cc1	-2.1	-1.4	0.5	12.2
CCCCCCc1cc2cc(C(=O)NCc3ccccc3)c(=N)oc2cc1O	53.8*	81.3	22.2	.
CC(C)C(=O)Nc1ccc(NC(=S)NC(=O)c2cc3ccccc3o2)cc1	-1.1	0.0	4.4	-2.6
N#Cc1ccccc1OCc1cccc(S(=O)(=O)N2CCOCC2)c1	-3.5	-0.1	.	2.5
O=C(NCc1ccc(F)cc1)c1cccc2c1C(=O)c1ccc(N3CCC(N4CCCCC4)CC3)cc1S2(=O)=O	44.8*	56.0	.	.
O=C(CSc1nc2c([nH]c3ccccc32)c(=O)n1-c1cccc(Cl)c1)N1CCOCC1	80.5*	-7.4	-2.8	22.5
Cc1ccc(S(=O)(=O)N2CCN(C3CC(=O)N(CCc4ccccc4)C3=O)CC2)cc1C (centres undefined)	-0.4	60.5*	2.1	12.2
Nc1ccc(Oc2c(Cl)cccc2Cl)nc1	36.5*	3.9	-0.4	7.2
CC(C)(C)C(=O)OCc1nc(-c2ccc(F)cc2)cs1	-1.0	0.8	-1.3	-4.9
COC(=O)CCC(C)C1CCC2C3C(OC(C)=O)CC4CC(O)CCC4(C)C3CC(O)C12C (centres undefined)	4.6	-3.8	.	-0.2
COc1ccc(OCCOc2ccc(/C=C3\C(=N)N4N=C(C)SC4=NC3=O)cc2)cc1	45.5*	-10.4	.	32.3
O=[N+]([O-])c1ccc(C[n+]2cccc3ccc4cccnc4c32)cc1	-9.7	0.9	7.8	2.5
CN(C)S(=O)(=O)c1ccc(C(=O)OCC(=O)N2CC3(C)CC2CC(C)(C)C3)cc1 (centres undefined)	1.7	0.4	.	-6.3
